Measured values reported in ChEMBL document CHEMBL5120843, “Structure and Antimicrobial Activity of Rare Lactone Lipids from the Sooty Mold (Scorias spongiosa)” (J Nat Prod, 2022).
In brackets after ≈: the same amount, converted by molar mass.

Legend:
Cryptococcus neoformans [1] = experiment: Antifungal activity against Cryptococcus neoformans ATCC 90113 assessed as minimum inhibitory concentration incubated for 70 to 74 hrs by CLSI protocol based assay; type: functional; settings: time 70-74 hrs
Method in brief: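 Cryptococcus neoformans in Sabouraud dextrose broth at final 1.5 × 10^3, serially diluted samples in duplicate, final concentration 1/100th of stock. Read at 530 nm before and after 35 °C for 70–74 h. MIC is the lowest test concentration with no detectable growth.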

Staphylococcus aureus [2] = experiment: Antibacterial activity against methicillin-resistant Staphylococcus aureus ATCC 33591 assessed as minimum bactericidal concentration incubated for 16 to 20 hrs by CLSI protocol based assay; type: functional; settings: time 16-20 hrs
Cryptococcus neoformans [3] = experiment: Antifungal activity against Cryptococcus neoformans ATCC 90113 incubated for 70 to 74 hrs by CLSI protocol based assay; type: functional, organism-based
Cryptococcus neoformans [4] = experiment: Antifungal activity against Cryptococcus neoformans ATCC 90113 assessed as minimum fungicidal concentration incubated for 70 to 74 hrs by CLSI protocol based assay; type: functional; settings: time 70-74 hrs
Method in brief: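 From clear wells of the Cryptococcus broth assay (Sabouraud dextrose, 35 °C, 70–74 h), 5 μL transferred to fresh medium and reincubated under the same conditions. MFC is the lowest concentration that kills the organism.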

Cryptococcus neoformans [5] = experiment: Synergistic antifungal activity against Cryptococcus neoformans H99 assessed as […] at 2 ug/ml incubated for 72 hrs by CLSI protocol based checkerboard assay; type: functional; settings: dose 2 µg/ml
Method in brief: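 Checkerboard per CLSI. Overnight C. neoformans H99 culture diluted in RPMI 1640 with MOPS, pH 7.0, to final 1.0 × 10^4 CFU/mL. […] Single-agent, solvent and media controls included. OD 490 nm read before and after 30 °C for 72 h, normalized to solvent control. FIC ≤ 0.5 scored as synergy.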

Staphylococcus aureus [6] = experiment: Antibacterial activity against Staphylococcus aureus ATCC 29213 assessed as minimum bactericidal concentration incubated for 16 to 20 hrs by CLSI protocol based assay; type: functional; settings: time 16-20 hrs
Staphylococcus aureus [7] = experiment: Antibacterial activity against methicillin-resistant Staphylococcus aureus ATCC 33591 assessed as minimum inhibitory concentration incubated for 16 to 20 hrs by CLSI protocol based assay; type: functional; settings: time 16-20 hrs
Cryptococcus neoformans [8] = experiment: Synergistic antifungal activity against Cryptococcus neoformans H99 assessed as fold increase in amphotericin fungicidal activity at 2 ug/ml incubated for 48 hrs by CLSI protocol based yeast peptone dextrose agar plate method; type: functional; settings: dose 2 µg/ml
Method in brief: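 Fungicidal read-out from the H99 checkerboard (RPMI/MOPS pH 7.0, 1.0 × 10^4 CFU/mL, 30 °C, 72 h). Plate shaken, then 2 μL from each well spotted on YPD agar and incubated at 30 °C for 48 h.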

Staphylococcus aureus [9] = experiment: Antibacterial activity against Staphylococcus aureus ATCC 29213 incubated for 16 to 20 hrs by CLSI protocol based assay; type: functional, organism-based
Pichia kudriavzevii [10] = experiment: Antifungal activity against Candida krusei ATCC 6258 incubated for 46 to 50 hrs by CLSI protocol based assay; type: functional, organism-based
Staphylococcus aureus [11] = experiment: Antibacterial activity against methicillin-resistant Staphylococcus aureus ATCC 33591 incubated for 16 to 20 hrs by CLSI protocol based assay; type: functional, organism-based
Staphylococcus aureus [12] = experiment: Antibacterial activity against Staphylococcus aureus ATCC 29213 assessed as minimum inhibitory concentration incubated for 16 to 20 hrs by CLSI protocol based assay; type: functional; settings: time 16-20 hrs
Nakaseomyces glabratus [13] = experiment: Antifungal activity against Candida glabrata ATCC 90030 assessed as minimum inhibitory concentration incubated for 46 to 50 hrs by CLSI protocol based assay; type: functional; settings: time 46-50 hrs
Method in brief: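 Candida strains in RPMI 1640/0.2% dextrose/0.03% glutamine/MOPS, pH 6.0. Inoculum 1.5 × 10^3, samples serially diluted from DMSO stocks, duplicate wells, final concentration 1/100th of stock. Read at 530 nm before and after 35 °C for 46–50 h. MIC taken as lowest test concentration with no detectable growth.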

Pichia kudriavzevii [14] = experiment: Antifungal activity against Candida krusei ATCC 6258 assessed as minimum fungicidal concentration incubated for 46 to 50 hrs by CLSI protocol based assay; type: functional; settings: time 46-50 hrs
Method in brief: (§1)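 After the Candida broth microdilution (RPMI/MOPS pH 6.0, 35 °C, 46–50 h), 5 μL from each clear well moved to fresh medium and incubated again under the same conditions. MFC defined as the lowest test concentration that kills the organism.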

Pichia kudriavzevii [15] = experiment: Antifungal activity against Candida krusei ATCC 6258 assessed as minimum inhibitory concentration incubated for 46 to 50 hrs by CLSI protocol based assay; type: functional; settings: time 46-50 hrs
Method in brief: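 Inoculum 1.5 × 10^3, samples serially diluted from DMSO stocks, duplicate wells, final concentration 1/100th of stock. Read at 530 nm before and after 35 °C for 46–50 h. MIC taken as lowest test concentration with no detectable growth.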

Nakaseomyces glabratus [16] = experiment: Antifungal activity against Candida glabrata ATCC 90030 incubated for 46 to 50 hrs by CLSI protocol based assay; type: functional, organism-based
Nakaseomyces glabratus [17] = experiment: Antifungal activity against Candida glabrata ATCC 90030 assessed as minimum fungicidal concentration incubated for 46 to 50 hrs by CLSI protocol based assay; type: functional; settings: time 46-50 hrs; method in brief: as §1
Candida albicans = experiment: Antifungal activity against Candida albicans ATCC 90028 incubated for 46 to 50 hrs by CLSI protocol based assay; type: functional, organism-based
Cryptococcus neoformans [18] = experiment: Synergistic antifungal activity against Cryptococcus neoformans H99 assessed as fractional inhibitory concentration incubated for 72 hrs by CLSI protocol based checkerboard assay; type: functional
Method in brief: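 Checkerboard in RPMI 1640 buffered with MOPS pH 7.0. Final inoculum 1.0 × 10^4 CFU/mL from an overnight H99 culture. […] OD490 read before and after 72 h at 30 °C, normalized to solvent control. FIC ≤0.5 taken as synergy.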

SMILES | MIC (Cryptococcus neoformans [1]) [µg/mL] | MBC (Staphylococcus aureus [2]) [µg/mL] | IC50 (Cryptococcus neoformans [3]) [µg/mL] | MFC (Cryptococcus neoformans [4]) [µg/mL] | fold change (FC) (Cryptococcus neoformans [5]) | MBC (Staphylococcus aureus [6]) [µg/mL] | MIC (Staphylococcus aureus [7]) [µg/mL] | fold change (FC) (Cryptococcus neoformans [8]) | IC50 (Staphylococcus aureus [9]) [µg/mL] | IC50 (Pichia kudriavzevii [10]) [µg/mL] | IC50 (Staphylococcus aureus [11]) [µg/mL] | MIC (Staphylococcus aureus [12]) [µg/mL] | MIC (Nakaseomyces glabratus [13]) [µg/mL] | MFC (Pichia kudriavzevii [14]) [µg/mL] | MIC (Pichia kudriavzevii [15]) [µg/mL] | IC50 (Nakaseomyces glabratus [16]) [µg/mL] | MFC (Nakaseomyces glabratus [17]) [µg/mL] | IC50 (Candida albicans) [µg/mL] | FIC (Cryptococcus neoformans [18])
CCCCCCCCCCCC[C@]1(C)C=C/C(=C2/C(=O)O[C@@H](CC(=O)OC)C2=O)O1 | 1.25 (≈ 2.97 µM) | 5 (≈ 11.9 µM) | 0.63 (≈ 1.5 µM) | 1.25 (≈ 2.97 µM) | 16 | 10 (≈ 23.8 µM) | 1.25 (≈ 2.97 µM) | 8 | 1.08 (≈ 2.57 µM) | 20 (≈ 47.6 µM) | 0.71 (≈ 1.69 µM) | 2.5 (≈ 5.94 µM) |  |  |  |  |  |  | 
CCCCCCCCCCCC[C@]1(C)C=C/C(=C2/C(=O)O[C@@H](CC(=O)O)C2=O)O1 | 0.63 (≈ 1.55 µM) | 10 (≈ 24.6 µM) | 0.37 (≈ 0.91 µM) | 0.63 (≈ 1.55 µM) |  | 20 (≈ 49.2 µM) | 0.63 (≈ 1.55 µM) |  | 0.44 (≈ 1.08 µM) | 6.31 (≈ 15.5 µM) | 0.39 (≈ 0.959 µM) | 1.25 (≈ 3.07 µM) | 10 (≈ 24.6 µM) | 10 (≈ 24.6 µM) | 10 (≈ 24.6 µM) | 2.85 (≈ 7.01 µM) | 10 (≈ 24.6 µM) | 15.3 (≈ 37.6 µM) | 
C[C@@H]1[C@H](O)[C@@H](C)/C=C/C=C/C=C/C=C/C=C/C=C/C=C/[C@H](O[C@@H]2O[C@H](C)[C@@H](O)[C@H](N)[C@@H]2O)C[C@@H]2O[C@](O)(C[C@@H](O)C[C@@H](O)[C@H](O)CC[C@@H](O)C[C@@H](O)CC(=O)O[C@H]1C)C[C@H](O)[C@H]2C(=O)O [AMPHOTERICIN B] | 0.63 (≈ 0.682 µM) |  | 0.35 (≈ 0.379 µM) | 0.63 (≈ 0.682 µM) |  |  |  |  |  | 0.74 (≈ 0.801 µM) |  |  | 0.63 (≈ 0.682 µM) |  |  | 0.21 (≈ 0.227 µM) | 0.63 (≈ 0.682 µM) | 0.14 (≈ 0.152 µM) | 0.3
